# In ChEMBL document CHEMBL4316648, “Ipomeolides A and B, Resin Glycosides from Ipomoea pes-caprae and Combination Therapy of Ipomeolide A with Doxorubicin” (J Nat Prod, 2019):
# Activity calls are given as the source filed them. The calls are words filed in the database; no cut-off is given here.
# Experiments:
# MDA-MB-231 = test: Cytotoxicity in human MDA-MB-231 cells assessed as reduction in cell viability incubated for 48 hrs by MTT assay; type: functional, cell-based
# Summary of the method: (§1)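 Human tumour lines grown in DMEM with 10% fetal calf serum, 37 °C, 5% CO2, passaged at 60–70% confluency. About 5000 cells/well seeded in triplicate and grown 24 h. Medium then replaced with medium containing compound at various concentrations. After 48 h, MTT (5 mg/mL) added for 4 h. DMSO-soluble formazan read at 590 nm. Doxorubicin served as positive control.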
# MCF7 = test: Cytotoxicity in human MCF7 cells assessed as reduction in cell viability incubated for 48 hrs by MTT assay; type: functional, cell-based; summary of the method: as §1
# A549 = test: Cytotoxicity in human A549 cells assessed as reduction in cell viability incubated for 48 hrs by MTT assay; type: functional, cell-based; summary of the method: as §1
# HL-60 = test: Cytotoxicity in human HL60 cells assessed as reduction in cell viability incubated for 48 hrs by MTT assay; type: functional, cell-based; summary of the method: as §1
# K562 [1] = test: Cytotoxicity in human K562 cells assessed as induction of cell death at 1 uM incubated for 72 hrs by MTT assay; type: functional
# Summary of the method: (§2)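 K562 cells were grown in DMEM with 10% fetal calf serum at 37 °C in 5% CO2. About 5000 cells per well were seeded and grown 24 h. Medium was then replaced with medium holding various compound concentrations for 72 h. Viability was measured by MTT (4 h), reading formazan in DMSO at 590 nm. Survival was compared with untreated control, in triplicate.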
# K562 [2] = test: Cytotoxicity in human K562 cells assessed as reduction in cell viability incubated for 72 hrs by MTT assay; type: functional; details: K562, 72 h, read-out: LD50 (the source's name); summary of the method: as §2
# K562 [3] = test: Induction of apoptotic cell death in human K562 cells at 1 uM incubated for 72 hrs by Annexin V/propidium iodide staining based assay; type: functional
# Summary of the method: (§3)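 K562 cells treated for 72 h with doxorubicin, the test agent, or the two combined. They were then stained with labelled annexin V and propidium iodide to show surface phosphatidylserine, and imaged by fluorescence microscopy.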
# [4] = Toxicity in human K562 cells assessed as reduction in cell viability incubated for 72 hrs by MTT assay; type: cell-based; details: read-out: LD50; summary of the method: as §2
# K562 [5] = test: Toxicity in human K562 cells assessed as reduction in cell viability up to 10 uM incubated for 72 hrs by MTT assay; type: cell-based; details: k562, 72 h
# Summary of the method: (§4)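 K562 leukaemia cells seeded at equal numbers per well and exposed for 72 h to doxorubicin (1 or 2 μM), the test agent at varying concentrations, or both. Surviving cells counted relative to untreated control. Significance was taken as P < 0.05.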
# K562 [6] = test: Potentiation of doxorubicin-induced cytotoxicity in human K562 cells assessed as induction of cell death at 4 uM in presence of 1 uM doxorubicin incubated for 72 hrs by MTT assay; type: functional
# Summary of the method: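 K562 cells were grown in DMEM with 10% FCS at 37 °C in 5% CO2 and seeded at about 5000 cells per well for 24 h. They were cotreated for 72 h with 1 or 2 μM doxorubicin plus varying test compound up to 10 μM. Survival was read by MTT at 590 nm against untreated control, in triplicate. Significance was set at P < 0.05.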
# K562 [7] = test: Toxicity in human K562 cells assessed as induction of apoptotic cell death at 4 uM incubated for 72 hrs by Annexin V/propidium iodide staining based assay; details: k562, 72 h; summary of the method: as §3
# K562 [8] = test: Potentiation of doxorubicin-induced cytotoxicity in human K562 cells assessed as induction of cell death at 3 to 10 uM in presence of 1 uM doxorubicin incubated for 72 hrs by MTT assay; type: functional, cell-based; summary of the method: as §4
# K562 [9] = test: Cytotoxicity in human K562 cells assessed as reduction in cell viability incubated for 48 hrs by MTT assay; type: functional, cell-based; details: K562, 48 h; summary of the method: as §1
# K562 [10] = test: Potentiation of doxorubicin-induced apoptotic cell death in human K562 cells at 4 uM in presence of 1 uM doxorubicin incubated for 72 hrs by Annexin V/propidium iodide staining based assay; type: functional; summary of the method: as §3
# K562 [11] = test: Potentiation of doxorubicin-induced cytotoxicity in human K562 cells assessed as induction of cell death in presence of doxorubicin incubated for 72 hrs by MTT assay; type: functional, cell-based; details: K562, 72 h; summary of the method: as §4
# K562 [12] = test: Potentiation of doxorubicin-induced cytotoxicity in human K562 cells assessed as induction of cell death at 1 to 10 uM in presence of 2 uM doxorubicin incubated for 72 hrs by MTT assay; type: functional, cell-based; summary of the method: as §4
# K562 [13] = test: Potentiation of doxorubicin-induced cytotoxicity in human K562 cells assessed as induction of cell death in presence of 1 uM doxorubicin incubated for 72 hrs by MTT assay; type: functional; details: K562, 72 h, read-out: MEC; summary of the method: as §4
Structure (SMILES),Activity (MDA-MB-231),Activity (MCF7),Activity (A549),Activity (HL-60),Activity (K562 [1]),CC50 (K562 [2]),Activity (K562 [3]),CC50 at 72 h [4],Activity (K562 [5]),Activity (K562 [6]),Activity (K562 [7]),Activity (K562 [8]),IC50 (K562 [9]),Activity (K562 [10]),IC50 (K562 [11]),Activity (K562 [12]),minimal effective concentration (K562 [13])
CCCCCCCCCCCC(=O)O[C@H]1[C@H](O[C@@H]2[C@@H](O[C@@H]3O[C@@H](C)[C@H](OC(=O)[C@@H](C)CC)[C@@H](O)[C@H]3OC(=O)/C=C/c3ccccc3)[C@H]3OC(=O)CCCCCCCCC[C@@H](CCCCC)O[C@@H]4O[C@H](C)[C@@H]5OC(C)(C)O[C@@H]5[C@H]4O[C@@H]3O[C@H]2C)O[C@@H](C)[C@H](O[C@@H]2O[C@@H](C)[C@H](O)[C@H]3OC(C)(C)O[C@@H]23)[C@H]1O,inactive,inactive,inactive,inactive,,,,,,,,,,,,,
CCCCCCCCCCCC(=O)O[C@H]1[C@H](O[C@@H]2[C@@H](O[C@@H]3O[C@@H](C)[C@H](OC(=O)[C@@H](C)CC)[C@H]4OC(C)(C)O[C@@H]34)[C@H]3OC(=O)CCCCCCCCC[C@@H](CCCCC)O[C@@H]4O[C@H](C)[C@@H]5OC(C)(C)O[C@@H]5[C@H]4O[C@@H]3O[C@H]2C)O[C@@H](C)[C@H](O[C@@H]2O[C@@H](C)[C@H](O)[C@H]3OC(C)(C)O[C@@H]23)[C@H]1O,inactive,inactive,inactive,inactive,,,,,,,,,,,,,
COc1cccc2c1C(=O)c1c(O)c3c(c(O)c1C2=O)C[C@@](O)(C(=O)CO)C[C@@H]3O[C@H]1C[C@H](N)[C@H](O)[C@H](C)O1 [DOXORUBICIN],,,,,11%,2 µM,inactive,,,,,,,,,,
CCCCCCCCCCCC(=O)O[C@H]1[C@H](O[C@@H]2[C@@H](O[C@@H]3O[C@@H](C)[C@H](OC(=O)[C@@H](C)CC)[C@@H](O)[C@H]3O)[C@H]3OC(=O)CCCCCCCCC[C@@H](CCCCC)O[C@@H]4O[C@H](C)[C@H](O)[C@H](O)[C@H]4O[C@@H]3O[C@H]2C)O[C@@H](C)[C@H](O[C@@H]2O[C@@H](C)[C@H](O)[C@@H](O)[C@H]2O)[C@H]1O,inactive,inactive,inactive,inactive,,,,20 µM,Non-Toxic,47%,Non-Toxic,Active,18.3 µM,Active,8.5 µM,Active,4 µM
